Data: ChEMBL document CHEMBL4425125, “Development of a Dual-Acting Antibacterial Agent (TNP-2092) for the Treatment of Persistent Bacterial Infections” (J Med Chem, 2016)
In brackets after ≈: the same amount, converted by molar mass.

Legend:
[1] = Inhibition of wild type Staphylococcus aureus RNA polymerase assessed as reduction in RNA product formation
[2] = Inhibition of RIF-resistant Staphylococcus aureus RNA polymerase RpoB H481Y mutant assessed as reduction in RNA product formation
Staphylococcus aureus [3] = test: Antimicrobial activity against Staphylococcus aureus isogenic forms expressing gyrA S84L mutant; assay type: functional
Staphylococcus aureus [4] = test: Antimicrobial activity against wild type Staphylococcus aureus; assay type: functional
Staphylococcus aureus [5] = test: Antimicrobial activity against Staphylococcus aureus isogenic forms expressing parC S80F mutant; assay type: functional
Method in brief: (§1)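 MIC (μg/mL) on otherwise isogenic derivatives of S. aureus ATCC 29213 that carry the rifamycin-resistance allele rpoB H481Y and/or the quinolone-resistance alleles parC S80F and gyrA S84L. The wild-type parent is the reference strain. MICs were determined both by agar dilution and by broth dilution, tested side by side on the same panel.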

Staphylococcus aureus [6] = test: Antimicrobial activity against Staphylococcus aureus isogenic forms expressing gyrA S84L and parC S80F mutant; assay type: functional; method in brief: as §1
Staphylococcus aureus [7] = test: Antimicrobial activity against Staphylococcus aureus isogenic forms expressing rpoB H481Y mutant; assay type: functional
Staphylococcus aureus [8] = test: Antimicrobial activity against Staphylococcus aureus isogenic forms expressing rpoB H481Y and gyrA S84L mutant; assay type: functional
Staphylococcus aureus [9] = test: Antimicrobial activity against Staphylococcus aureus isogenic forms expressing rpoB H481Y and parC S80F mutant; assay type: functional; method in brief: as §1
Staphylococcus aureus [10] = test: Antimicrobial activity against Staphylococcus aureus isogenic forms expressing rpoB H481Y/gyrA S84L/parC S80F mutant; assay type: functional; method in brief: as §1
Staphylococcus aureus [11] = test: Antimicrobial activity against methicillin-sensitive Staphylococcus aureus clinical isolates by broth dilution method; assay type: functional
Staphylococcus aureus [12] = test: Antimicrobial activity against methicillin-resistant Staphylococcus aureus clinical isolates by broth dilution method; assay type: functional
[13] = test system: Staphylococcus epidermidis; test: Antimicrobial activity against methicillin-sensitive Staphylococcus epidermidis clinical isolates by broth dilution method; assay type: functional
[14] = test system: Staphylococcus epidermidis; test: Antimicrobial activity against methicillin-resistant Staphylococcus epidermidis clinical isolates by broth dilution method; assay type: functional
Streptococcus pyogenes = test: Antimicrobial activity against Streptococcus pyogenes clinical isolates by broth dilution method; assay type: functional
Streptococcus agalactiae = test: Antimicrobial activity against Streptococcus agalactiae clinical isolates by broth dilution method; assay type: functional
Streptococcus pneumoniae = test: Antimicrobial activity against Streptococcus pneumoniae clinical isolates by broth dilution method; assay type: functional
Staphylococcus aureus [15] = test: Antimicrobial activity against methicillin-resistant Staphylococcus aureus 67-0; assay type: functional
Staphylococcus aureus [16] = test: Bactericidal activity against methicillin-resistant Staphylococcus aureus 67-0; assay type: functional

| SMILES | MIC (Staphylococcus aureus [3]) [µg/mL] | MIC (Staphylococcus aureus [4]) [µg/mL] | MIC (Staphylococcus aureus [5]) [µg/mL] | MIC (Staphylococcus aureus [6]) [µg/mL] | MIC (Staphylococcus aureus [7]) [µg/mL] | MIC (Staphylococcus aureus [8]) [µg/mL] | MIC (Staphylococcus aureus [9]) [µg/mL] | MIC (Staphylococcus aureus [10]) [µg/mL] | MIC (Staphylococcus aureus [15]) [µg/mL] | MBC (Staphylococcus aureus [16]) [µg/mL] | further results |
| --- | --- | --- | --- | --- | --- | --- | --- | --- | --- | --- | --- |
| CO[C@H]1/C=C/O[C@@]2(C)Oc3c(C)c(O)c4c(O)c(c(/C=N/N5CCN(C)CC5)c(O)c4c3C2=O)NC(=O)/C(C)=C\C=C\[C@H](C)[C@H](O)[C@@H](C)[C@@H](O)[C@@H](C)[C@H](OC(C)=O)[C@@H]1C [RIFAMPIN] | 0.008 (≈ 0.00972 µM) | 0.008 (≈ 0.00972 µM) | 0.008 (≈ 0.00972 µM) | 0.008 (≈ 0.00972 µM) | > 250 | > 250 | > 250 | > 250 | 0.008 (≈ 0.00972 µM) | 2 (≈ 2.43 µM) | IC50 [1]: 15 nM; IC50 [2]: > 25000 nM; MIC50 (Staphylococcus aureus [11]): 0.015 µg/mL (≈ 0.0182 µM); MIC90 (Staphylococcus aureus [11]): 0.015 µg/mL (≈ 0.0182 µM); MIC (Staphylococcus aureus [12]): 0.008 to 4 µg/mL (≈ 0.00972 to 4.86 µM); MIC50 (Staphylococcus aureus [12]): 0.015 µg/mL (≈ 0.0182 µM); MIC90 (Staphylococcus aureus [12]): 0.015 µg/mL (≈ 0.0182 µM); MIC50 [13]: 0.015 µg/mL (≈ 0.0182 µM); MIC90 [13]: 0.015 µg/mL (≈ 0.0182 µM); MIC [14]: >=0.004 - 4 ug ml-1; MIC50 ([14]; Staphylococcus epidermidis): 0.015 µg/mL (≈ 0.0182 µM); MIC90 ([14]; Staphylococcus epidermidis): > 4 µg/mL; MIC50 (Streptococcus pyogenes): 0.06 µg/mL (≈ 0.0729 µM); MIC90 (Streptococcus pyogenes): 0.12 µg/mL (≈ 0.146 µM); MIC (Streptococcus agalactiae): 0.03 to 2 µg/mL (≈ 0.0365 to 2.43 µM); MIC50 (Streptococcus agalactiae): 0.12 µg/mL (≈ 0.146 µM); MIC90 (Streptococcus agalactiae): 0.12 µg/mL (≈ 0.146 µM); MIC (Streptococcus pneumoniae): 0.12 to 1 µg/mL (≈ 0.146 to 1.22 µM); MIC50 (Streptococcus pneumoniae): 0.25 µg/mL (≈ 0.304 µM); MIC90 (Streptococcus pneumoniae): 0.25 µg/mL (≈ 0.304 µM) |
| C[C@H]1COc2c(N3CCN(C)CC3)c(F)cc3c(=O)c(C(=O)O)cn1c23.C[C@H]1COc2c(N3CCN(C)CC3)c(F)cc3c(=O)c(C(=O)O)cn1c23.O [LEVOFLOXACIN] | 0.25 | 0.25 | 1 | 8 | 0.25 | 0.25 | 1 | 8 | 2 | 2 | – |
| CN[C@H](CC(C)C)C(=O)N[C@H]1C(=O)N[C@@H](CC(N)=O)C(=O)N[C@H]2C(=O)N[C@H]3C(=O)N[C@H](C(=O)N[C@H](C(=O)O)c4cc(O)cc(O)c4-c4cc3ccc4O)[C@H](O)c3ccc(c(Cl)c3)Oc3cc2cc(c3O[C@@H]2O[C@H](CO)[C@@H](O)[C@H](O)[C@H]2O[C@H]2C[C@](C)(N)[C@H](O)[C@H](C)O2)Oc2ccc(cc2Cl)[C@H]1O [VANCOMYCIN] | – | – | – | – | – | – | – | – | 1 (≈ 0.69 µM) | 1 (≈ 0.69 µM) | – |
